Article PMC5790683 (Journal of Pharmaceutical Analysis, 2013)

What was measured:
[1] = Processed sample stability; format: physicochemical; details: 45 h at 2-8 °C, UPLC-MS/MS, mean of n=6
Outline: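 Processed-sample stability was tested at LQC and HQC in human plasma, six replicates per level: autosampler 48 h, wet extract 45 h, reinjection 24 h. Extracts were analysed by UPLC–MS/MS against a 9-point calibration of 1.01–200 pg/mL. Acceptance was accuracy within ±15% and precision ≤15% RSD.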

[2] = Pharmacokinetic study in healthy male subjects after oral desmopressin; format: in vivo; details: human, plasma, 0.4 mg
Outline: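 Healthy male volunteers (n=6), fasted 9 h, received a single oral 0.4 mg dose (2×0.2 mg tablets). Plasma was spun at 3200 rpm for 10 min, stored at −20±5 °C, spiked with IS, extracted and quantified by positive-ESI MRM UPLC–MS/MS (HSS T3 column, 40 °C; LLOQ 1.01 pg/mL). Non-compartmental analysis.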

- Accuracy/stability (%), Process (wet extract) ([1]; spiked 3.05 pg/mL (LQC)): 94.84%
- Accuracy/stability (%), Process (wet extract) ([1]; spiked 156.23 pg/mL (HQC)): 99.20%
- AUC(0-inf) [2]: 0.157 ± 0.051 ng·h/mL
- AUC(0-t) [2]: 0.149 ± 0.046 ng·h/mL
- Cmax [2]: 0.035 ± 0.0081 ng/mL
- Tmax [2]: 1.4 ± 0.48 h
- half-life [2]: 3.48 ± 0.5 h
- level at 1.25 h [2]: 0.0361 ng/mL
Structure (SMILES): NC(=O)CC[C@@H]1NC(=O)[C@H](Cc2ccccc2)NC(=O)[C@H](Cc2ccc(O)cc2)NC(=O)CCSSC[C@@H](C(=O)N2CCC[C@H]2C(=O)N[C@H](CCCN=C(N)N)C(=O)NCC(N)=O)NC(=O)[C@H](CC(N)=O)NC1=O [desmopressin]
